Laboratory results taken from PubChem BioAssay.
Inconclusive results are not listed.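 The calls were made as follows, unless noted: active = RAM network inhibition above 8.4% in each of two replicates, 3 SD over the compound average; inconclusive = above 8.4% inhibition in only one replicate; inactive = 8.4% inhibition or less in each replicate.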

Key:
[1] = S. cerevisiae growth inhibition in permissive medium (OD615), pilot counter-assay for S. cerevisiae lifespan shortening project, permissive growth control (AID 705;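 active = growth inhibition above 25% in both replicates, a cutoff set 3 SD above the mean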); conditions: OD615, 24 h, at 10 µM, hits give high values
Method in brief: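 assay system = Saccharomyces cerevisiae strain carrying genetically modified DeaD replicative-lifespan system | medium = SC raffinose/galactose permissive medium | dosing = 10 µM single dose, 0.25% DMSO | schedule = 24 h compound exposure at 30 °C after 4 h pre-growth | measured by = OD at 615 nm | read-out basis = growth inhibition from lowered OD615 after 24 h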

[2] = S. cerevisiae growth inhibition in restrictive medium, OD615, pilot screen, restrictive growth control, yeast lifespan reduction project (AID 706;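 active = growth inhibition above a set limit, 3 SD over mean compound inhibition, in both replicates, cut at about 43% in these data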;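 also: modified DeaD lifespan yeast strain shifted to restrictive glucose medium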); conditions: OD615, 48 h, at 10 µM, hits give high values
Method in brief: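 Buffer or medium: CSMM-D glucose medium. Material: genetically modified Saccharomyces cerevisiae, DeaD replicative lifespan assay strain. Times: 48 h compound exposure at 30 °C. Measured by: optical density at 615 nm.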

[3] = doxorubicin toxicity protection in MRP-1 cells – H69AR cells, CellTiter-Glo, duplicate, MRP-1 activator project, pilot screen (AID 807;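 active = viability increase at or above a cutoff of the median across tested compounds plus 3 SD, cut at about 8.5% in these data, passing the limit was not always enough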;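 also: compound pretreatment 18-22 h then 72 h combined with doxorubicin; 0% = doxorubicin alone and 100% = vehicle without doxorubicin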); conditions: H69AR viability with doxorubicin, CellTiter-Glo luminescence; at 10 µM; hits give high values
[4] = viability of HCT116 without oncogenic beta-catenin – human colon tumor cells, pilot screen (AID 823;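 active = cell viability at or below a set limit in both duplicate runs, the limit being the all-compound median minus 4 SD, cut at about 23% in these data, passing the limit was not always enough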;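 also: 0% = wells killed by 20 µM Hyamine and 100% = untreated DMSO cell wells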); conditions: HCT116 beta-catenin knockout viability, CellTiter-Glo, 60 h; at 10 µM; hits give low values
[5] = viability of PTEN-null HCT116 cells – cell-based, HCT116 clonal line, CellTiter-Glo, pilot screen (AID 824;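 active = viability at or below 27.92% in each of two runs, the all-compound median minus 4 SD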;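 also: 0% = 20 µM Hyamine control and 100% = vehicle cell control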); conditions: HCT116 PTEN-deleted viability, 60 h, at 10 µM, hits give low values
[6] = RAM pathway blockade in budding yeast – dse1pr::URA3 reporter, 5-FOA selection, pilot screen (AID 869;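 active = inhibition over a set limit, the all-compound mean plus 3 SD, in both replicate runs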;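 also: 0% = DMSO wells with no growth and 100% = 10 µM 1-NA-PP1 with full growth; RAM network block rescues cells from 5-FOA so hits raise OD615 growth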); conditions: S. cerevisiae dse1pr::URA3 5-FOA growth, OD615, 2 d; at 10 µM; hits give high values; strain carries analog-sensitive mutant Cbk1 kinase
[7] = RAM signaling pathway blockade in yeast – S. cerevisiae, Pdr1DBD-CYC8 efflux-inhibited sensitized strain, primary screen (AID 1298);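 also: 0% = DMSO untreated cells without growth and 100% = 10 µM 1-NA-PP1 full growth; higher means more yeast growth rescued from 5-FOA killing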; conditions: S. cerevisiae cbk1-as DSE1-URA3 strain, 5-FOA growth OD615, 2 d; at 50 µM; hits give high values

COc1ccc(-c2nc(CSCC(=O)N3CCC(C(N)=O)CC3)c(C)o2)cc1OC
inactive: growth inhibition [1] -2.87% | growth inhibition [2] 9.12% | viability increase [3] -0.52% | viability [4] 106% | viability [5] 98.3% | inhibition [6] 0.78% | RAM network inhibition [7] -0.72%

CC(=O)NCC(=O)OCC(=O)c1ccc(C)c(C)c1
inactive: growth inhibition [1] -7.93% | growth inhibition [2] -2.07% | viability increase [3] -1.39% | viability [4] 88.8% | viability [5] 95.1% | inhibition [6] 0.75% | RAM network inhibition [7] -0.41%

CSC1=NCCN1C(=O)COc1ccccc1
inactive: growth inhibition [1] 5.44% | growth inhibition [2] -6.09% | viability increase [3] 1.95% | viability [4] 97.8% | viability [5] 104% | inhibition [6] 1.57% | RAM network inhibition [7] 2.21%

CCOC(=O)Cn1c(C(C)=O)nc2ccccc21
inactive: growth inhibition [1] -18.1% | growth inhibition [2] -25.1% | viability increase [3] 0.94% | viability [4] 102% | viability [5] 94.8% | inhibition [6] 0.28% | RAM network inhibition [7] 0.32%

CC1=CC(c2ccccc2)n2nc(NS(=O)(=O)c3ccc(C)cc3)nc2N1 (configuration not stated)
inactive: growth inhibition [1] -9.59% | growth inhibition [2] 5.79% | viability increase [3] -1.29% | viability [4] 100% | viability [5] 99.5% | inhibition [6] 0.09% | RAM network inhibition [7] 2.86%

CCOc1ccccc1NC(=O)C1CCN(S(=O)(=O)c2ccc(OC)c(OC)c2)CC1
inactive: growth inhibition [1] -4.97% | growth inhibition [2] -2.79% | viability increase [3] -2.46% | viability [4] 95% | viability [5] 98.1% | inhibition [6] 0.085% | RAM network inhibition [7] 0.83%

CC1CCCCN1S(=O)(=O)c1coc(C(N)=O)c1 (configuration not stated)
inactive: growth inhibition [1] -12.1% | growth inhibition [2] -13.6% | viability increase [3] -2.18% | viability [4] 105% | viability [5] 96.8% | inhibition [6] 3% | RAM network inhibition [7] 0.05%

CCN1CCN(c2ncnc3c2sc(=S)n3-c2ccccc2)CC1
inactive: growth inhibition [1] 8.5% | growth inhibition [2] 11.5% | viability increase [3] -3.4% | viability [4] 85.4% | viability [5] 84.9% | inhibition [6] 1.73% | RAM network inhibition [7] -0.06%

COCCNC(=O)CS(=O)Cc1nc(-c2ccccc2C)oc1C (configuration not stated)
inactive: growth inhibition [1] -8.16% | growth inhibition [2] 5.6% | viability increase [3] -0.56% | viability [4] 100% | viability [5] 98% | inhibition [6] 0.23% | RAM network inhibition [7] 2.05%

CC(=NCCc1ccccc1)C1=C(O)CSC1=O
inactive: growth inhibition [1] -3.27% | growth inhibition [2] -6.07% | viability increase [3] -1.75% | viability [4] 99.4% | viability [5] 96.3% | inhibition [6] 0.97% | RAM network inhibition [7] 1%

O=C(NCCN1CCCCC1)c1ccc2c(c1)OCCO2
inactive: growth inhibition [1] -9.66% | growth inhibition [2] -10.3% | viability increase [3] -1.4% | viability [4] 102% | viability [5] 99% | inhibition [6] 1.86% | RAM network inhibition [7] 2.64%

CCOC(=O)c1cc2c(=O)n3ccccc3nc2n(CCCOC)c1=NC(=O)c1cccnc1
inactive: growth inhibition [1] -0.71% | growth inhibition [2] -4.29% | viability increase [3] -4.22% | viability [4] 112% | viability [5] 93.7% | inhibition [6] 0.775% | RAM network inhibition [7] 3.03%

CN1C[N+]([O-])=C(c2ccccc2)C1(C)C
inactive: growth inhibition [1] -1.95% | growth inhibition [2] -8.32% | viability increase [3] -2.64% | viability [4] 98.7% | viability [5] 91.2% | inhibition [6] 0.69% | RAM network inhibition [7] 1.81%

CC(=O)Nc1nnc(-c2ccc3c(c2)CCCC3)o1
inactive: growth inhibition [1] -12.7% | growth inhibition [2] 3.68% | viability increase [3] -0.69% | viability [4] 95% | viability [5] 88.3% | inhibition [6] 1.36% | RAM network inhibition [7] 4.21%

CCOc1ccc(OCC)c(S(=O)(=O)NCCCN2CCOCC2)c1
inactive: growth inhibition [1] -13.8% | growth inhibition [2] -12.2% | viability increase [3] -0.25% | viability [4] 99.8% | viability [5] 99% | inhibition [6] 0.535% | RAM network inhibition [7] 0.2%

CC1(C)CC(=O)C2=C(C1)OC(N)=C(C#N)C21CCN(Cc2ccccc2)CC1
inactive: growth inhibition [1] -19.9% | growth inhibition [2] -21.6% | viability increase [3] -3.46% | viability [4] 97.7% | viability [5] 97.6% | inhibition [6] 2.13% | RAM network inhibition [7] 5.53%

CCn1c(SCc2nc(-c3ccccc3)no2)nc2ccccc21
inactive: growth inhibition [1] -12% | growth inhibition [2] 8.5% | viability increase [3] 1.73% | viability [4] 93.1% | viability [5] 92.3% | inhibition [6] 0.38% | RAM network inhibition [7] 1.2%

Oc1cccc(/C=N/c2c(-c3ccco3)nc3ccccn23)c1
inactive: growth inhibition [1] -9.82% | growth inhibition [2] -4.22% | viability increase [3] -3.47% | viability [4] 87.7% | viability [5] 93.7% | inhibition [6] 2% | RAM network inhibition [7] 5.22%

CCn1c(CNC(=O)c2ccc(OC)cc2)nnc1SC
inactive: growth inhibition [1] -3.98% | growth inhibition [2] 3.58% | viability increase [3] -1.74% | viability [4] 90.6% | viability [5] 91.9% | inhibition [6] 1.44% | RAM network inhibition [7] 4.37%

Cc1ccc(C2=CC(c3ccc(N(C)C)cc3)n3nnnc3N2)cc1 (configuration not stated)
inactive: growth inhibition [1] -10.6% | growth inhibition [2] 7.92% | viability increase [3] -4.61% | viability [4] 84% | viability [5] 77.3% | inhibition [6] 2.63% | RAM network inhibition [7] -0.47%

CCc1nccn1S(=O)(=O)c1ccc(OC)c(OC)c1
inactive: growth inhibition [1] -17.4% | growth inhibition [2] -10% | viability increase [3] -0.29% | viability [4] 100% | viability [5] 93.3% | inhibition [6] 1.67% | RAM network inhibition [7] 0.47%

CS(=O)(=O)N1CCN(c2nc(-c3ccccc3)cs2)CC1
inactive: growth inhibition [1] 10.1% | growth inhibition [2] 3.18% | viability increase [3] 0.2% | viability [4] 99.9% | viability [5] 94.4% | inhibition [6] -0.535% | RAM network inhibition [7] -0.16%

O=C(O)CCCNS(=O)(=O)c1ccc(F)cc1
inactive: growth inhibition [1] -5.7% | growth inhibition [2] -0.905% | viability increase [3] -1.33% | viability [4] 105% | viability [5] 101% | inhibition [6] 1.14% | RAM network inhibition [7] 0.11%

Cn1c(Cn2c(=O)sc3ccccc32)nnc1SCC(=O)NCc1ccc(F)cc1
inactive: growth inhibition [1] -13.5% | growth inhibition [2] -17.4% | viability increase [3] -1.09% | viability [4] 104% | viability [5] 95% | inhibition [6] 3.3% | RAM network inhibition [7] 2.63%

COc1ccc(Nc2cc(C)nc3nc(C)nn23)c(OC)c1
inactive: growth inhibition [1] -2.91% | growth inhibition [2] 4.67% | viability increase [3] -1.65% | viability [4] 109% | viability [5] 106% | inhibition [6] 0.83% | RAM network inhibition [7] 0.32%

CCCCNc1nc2c(c(=O)n(C)c(=O)n2C)n1CCC
inactive: growth inhibition [1] -8.32% | growth inhibition [2] -0.415% | viability increase [3] 0.36% | viability [4] 97.1% | viability [5] 96% | inhibition [6] -0.375% | RAM network inhibition [7] 1.74%

O=C(Nc1ccc2oc(-c3ccccc3)nc2c1)c1ccncc1
inactive: growth inhibition [1] -2.31% | growth inhibition [2] -10.5% | viability increase [3] 2.36% | viability [4] 79.7% | viability [5] 77.9% | inhibition [6] 0.165% | RAM network inhibition [7] 1.62%

CCOC(=O)C1CCN(c2cc(=O)n(Cc3ccc(F)cc3)c(=O)[nH]2)CC1
inactive: growth inhibition [1] -11% | growth inhibition [2] -17.4% | viability increase [3] -0.81% | viability [4] 96.8% | viability [5] 88.5% | inhibition [6] 3.19% | RAM network inhibition [7] 5.11%

COc1ccc(S(=O)(=O)N2Cc3ccccc3CC2C(=O)O)cc1OC (configuration not stated)
inactive: growth inhibition [1] 6.5% | growth inhibition [2] 3.09% | viability increase [3] 0.39% | viability [4] 104% | viability [5] 96.1% | inhibition [6] 1.33% | RAM network inhibition [7] 5.1%

COc1ccc(N(CC(=O)N2CC=C(c3ccccc3)CC2)S(=O)(=O)c2c(C)noc2C)cc1
inactive: growth inhibition [1] -3.14% | growth inhibition [2] 1.52% | viability increase [3] -4.79% | viability [4] 98.1% | viability [5] 97.2% | inhibition [6] 1.41% | RAM network inhibition [7] 2.09%

Cn1c(=O)oc2cc(S(=O)(=O)N3CCC(C(=O)N4CCN(c5ccccc5)CC4)CC3)ccc21
inactive: growth inhibition [1] 0.31% | growth inhibition [2] 3.94% | viability increase [3] -2.78% | viability [4] 94.6% | viability [5] 93.1% | inhibition [6] -0.21% | RAM network inhibition [7] 7.13%

COCC(=O)Nc1cc(=O)n(C)c(=O)n1C
inactive: growth inhibition [1] -4.37% | growth inhibition [2] -24.4% | viability increase [3] -1.62% | viability [4] 100% | viability [5] 94.4% | inhibition [6] 1.73% | RAM network inhibition [7] -0.05%

CCCc1cc(C(=O)NCc2cccs2)no1
inactive: growth inhibition [1] -11.4% | growth inhibition [2] 21.3% | viability increase [3] -3.29% | viability [4] 101% | viability [5] 94.1% | inhibition [6] 1.34% | RAM network inhibition [7] 0.74%

Cc1cccc(CCNC(=O)c2nnc(Cc3ccc(Cl)cc3)o2)c1
inactive: growth inhibition [1] -3.04% | growth inhibition [2] 1.66% | viability increase [3] 0.18% | viability [4] 102% | viability [5] 95.5% | inhibition [6] 1.27% | RAM network inhibition [7] 6.94%

Cc1ccc(-c2ccc(CCC(=O)O)n2C(C)C)cc1
inactive: growth inhibition [1] 3.3% | growth inhibition [2] -1.55% | viability increase [3] -1.75% | viability [4] 94.7% | viability [5] 101% | inhibition [6] 2.1% | RAM network inhibition [7] 4.37%

Cc1ccccc1C(=O)NCCN=C1NS(=O)(=O)c2ccccc21
inactive: growth inhibition [1] -7.76% | growth inhibition [2] 10.5% | viability increase [3] 0.1% | viability [4] 113% | viability [5] 103% | inhibition [6] 0.69% | RAM network inhibition [7] 1.88%
